The source of these data is ChEMBL document CHEMBL1123351, “Synthesis and pharmacological evaluation of some 6-substituted 7-methyl-1,4-dioxa-7-azaspiro[4.5]decanes as potential dopamine agonists” (1986).

What all share (assay type): functional
The test system of one experiment is Felis catus. The experiment can be described thus: Compound was tested in vivo for dopamine agonist activity in the cat cardioaccelerator nerve assay. The note with it: read-out: ID50 (the source's name). Put shortly: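 Cats anesthetized with pentobarbital sodium 30 mg/kg injected into the thoracic cavity. Compounds given intravenously at doses spaced 0.33 log intervals apart, with N = 3 per dose. Inhibition of cardioaccelerator nerve response measured.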

Experiment [1] deals with Rattus norvegicus. Kind of experiment: Compound was tested in vivo for dopamine agonist activity in the rat rotation assay after intravenous administration at dose 0.46 (umol/kg).
The test system of experiment [2] is Rattus norvegicus. Kind of experiment: Compound was tested in vivo for dopamine agonist activity in the rat rotation assay after intravenous administration at the 4.60 (umol/kg) dose.
In experiment [3] the test system is Rattus norvegicus. The experiment can be described thus: Compound was tested in vivo for dopamine agonist activity in the rat rotation assay after intravenous administration at the dose 1.38 (umol/kg).
For experiment [4], the system named is Rattus norvegicus. Kind of experiment: Compound was tested in vivo for dopamine agonist activity in the rat rotation assay after intravenous administration at dose 3.5 (umol/kg).

On to `CN1CCCC2(OCCO2)C1Cc1cccc2[nH]ccc12` (stereo not drawn), for which the ED50 in the experiment with Felis catus was found to be 0.095 µmol/kg.
For orientation: Inhibition means the drop in the measured response relative to a control, in per cent. For `CN1CCCC2(OCCO2)C1Cc1ccccc1` (stereo not drawn), the ED50 in the experiment with Felis catus is more than 4 µmol/kg. Also, the Inhibition in the experiment with Rattus norvegicus [1] worked out at 22%; in the experiment with Rattus norvegicus [2], 36%; in the experiment with Rattus norvegicus [3], 18%.
For `CN1CCCC2(OCCO2)C1Cc1c[nH]c2ccccc12` (stereo not drawn), the ED50 with Felis catus was more than 4 µmol/kg. The same molecule displayed an Inhibition in the experiment with Rattus norvegicus [4] of 32%.
In the case of `CN1CCc2cccc3c2[C@H]1Cc1ccc(O)c(O)c1-3` [APOMORPHINE], the ED50 in the experiment on Felis catus was determined as 0.0348 µmol/kg.
